These results are taken from ChEMBL document CHEMBL1154639, “Application of Huisgen (3+2) cycloaddition reaction: synthesis of 1-(2,3-dihydrobenzofuran-2-yl-methyl [1,2,3]-triazoles and their antitubercular evaluations” (2010).

SMILES strings stand for the structures. Values after ≈ are worked out from the molar mass of the structure shown. Bounds are passed on as bounds.

The assay deals with Mycobacterium tuberculosis. Put plainly: Antitubercular activity against Mycobacterium tuberculosis H37Rv after 30 days by agar microdilution method. In kind it is functional. In outline: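 M. tuberculosis H37Rv grown on L-J medium, harvested into 0.85% saline with 0.05% Tween-80. Compounds from a 1 mg/mL DMSO stock, two-fold dilutions in Middlebrook 7H10 agar slants with OADC. Slants preincubated 24 h at 37 °C, then streaked with 5 × 10^4 bacilli per tube and held at 37 °C. Growth read at 30 days against drug-free controls; MIC determined.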
For `N#Cc1ccc2c(c1)CC(Cn1cc(Cc3ccccc3)nn1)O2` (stereo not given), the MIC was more than 12.5 µg/mL.

Regarding `O=Cc1ccc2c(c1)CC(Cn1cc(-c3ccccc3)nn1)O2` (stereo not given), the MIC is more than 12.5 µg/mL.

Regarding `Cc1ccc(C)c2c1CC(Cn1cc(CO)nn1)O2` (stereo not given), the MIC was 12.5 µg/mL (≈ 48.2 µM).

In turn, `CCCCCc1cn(CC2Cc3c(ccc4ccccc34)O2)nn1` (stereo not given) came in with a minimum inhibitory concentration (MIC) of 12.5 µg/mL (≈ 38.9 µM).

The compound `[N-]=[N+]=NCC1Cc2cc(C=O)ccc2O1` (stereo not given) had an MIC of more than 12.5 µg/mL.

As to `O=Cc1ccc2c(c1)CC(Cn1cc(CO)nn1)O2` (stereo not given), the MIC was more than 12.5 µg/mL.

`CCCCCCc1cn(CC2Cc3cc(C#N)ccc3O2)nn1` (stereo not given): the MIC was more than 12.5 µg/mL.

`Cc1ccc(C)c2c1CC(CN=[N+]=[N-])O2` (stereo not given): the MIC was more than 12.5 µg/mL.

Consider `N#Cc1ccc2c(c1)CC(Cn1cc(CO)nn1)O2` (stereo not given), for which the minimal inhibitory concentration (MIC) was more than 25 µg/mL.

`CC[C@@H](CO)NCCN[C@@H](CC)CO` [ETHAMBUTOL] had an MIC of 3.25 µg/mL (≈ 15.9 µM).

In turn, `OCCc1cn(CC2Cc3c(ccc4ccccc34)O2)nn1` (stereo not given) displayed an MIC of more than 12.5 µg/mL.

As to `Cc1ccc(C)c2c1CC(Cn1cc(Cc3ccccc3)nn1)O2` (stereo not given), the MIC was more than 12.5 µg/mL.

On to `CCCCCc1cn(CC2Cc3c(C)ccc(C)c3O2)nn1` (stereo not given), for which the MIC was more than 12.5 µg/mL.

`N#Cc1ccc2c(c1)CC(CN=[N+]=[N-])O2` (stereo not given): the MIC is more than 12.5 µg/mL.

`Cc1ccc(C)c2c1CC(Cn1cc(CCO)nn1)O2` (stereo not given) returned an MIC of more than 12.5 µg/mL.

The compound `CCCCCCc1cn(CC2Cc3c(C)ccc(C)c3O2)nn1` (stereo not given) yielded an MIC of more than 12.5 µg/mL.

In the case of `OCc1cn(CC2Cc3c(ccc4ccccc34)O2)nn1` (stereo not given), the MIC was more than 12.5 µg/mL.

For `NNC(=O)c1ccncc1` [ISONIAZID], the minimum inhibitory concentration (MIC) was found to be 0.75 µg/mL (≈ 5.47 µM).

`[N-]=[N+]=NCC1Cc2c(ccc3ccccc23)O1` (stereo not given): inhibition of growth (MIC) required 3.12 µg/mL (≈ 13.9 µM).

On to `N#Cc1ccc2c(c1)CC(Cn1cc(CCO)nn1)O2` (stereo not given), for which the minimal inhibitory concentration (MIC) is more than 12.5 µg/mL.

The compound `CCCCCC(O)c1cn(CC2Cc3cc(C#N)ccc3O2)nn1` (stereo not given) came in with an MIC of more than 25 µg/mL.

`CCCCCc1cn(CC2Cc3cc(C=O)ccc3O2)nn1` (stereo not given): 12.5 µg/mL (≈ 41.8 µM) was the least that counted as inhibitory (MIC).

The compound `Cc1ccc(C)c2c1CC(Cn1cc(-c3ccccc3)nn1)O2` (stereo not given) showed a minimal inhibitory concentration (MIC) of more than 12.5 µg/mL.

Compound `CCCCCc1cn(CC2Cc3cc(C#N)ccc3O2)nn1` (stereo not given) registered a minimal inhibitory concentration (MIC) of more than 12.5 µg/mL.

The compound `CCCCCC(O)c1cn(CC2Cc3c(C)ccc(C)c3O2)nn1` (stereo not given) showed a minimum inhibitory concentration (MIC) of more than 12.5 µg/mL.

`O=Cc1ccc2c(c1)CC(Cn1cc(Cc3ccccc3)nn1)O2` (stereo not given) displayed an MIC of more than 12.5 µg/mL.

In turn, `c1ccc(Cc2cn(CC3Cc4c(ccc5ccccc45)O3)nn2)cc1` (stereo not given) had an MIC of more than 12.5 µg/mL.

`N#Cc1ccc2c(c1)CC(Cn1cc(-c3ccccc3)nn1)O2` (stereo not given) showed an MIC of more than 12.5 µg/mL.

As for `c1ccc(-c2cn(CC3Cc4c(ccc5ccccc45)O3)nn2)cc1` (stereo not given), the MIC was more than 12.5 µg/mL.

Compound `CCCCCCc1cn(CC2Cc3cc(C=O)ccc3O2)nn1` (stereo not given) displayed an MIC of 6.25 µg/mL (≈ 19.9 µM).

Broadly, the MIC is the smallest concentration in the dilution series that meets the test's criterion for growth inhibition. Read a high MIC as a need for much substance.
